Assay results: ChEMBL document CHEMBL1121617, “Antihypertensive ureidopiperidines” (1980)

Key:
Rattus norvegicus [1] = test: The percent fall in systolic blood pressure at 1.5 / 4 hr after peroral administration of 40 mg/kg in conscious renal hypertensive rats (RHR).; format: functional, Artery; conditions: route oral
Summary of the method: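 Conscious renal hypertensive rats, four per group, dosed orally. Starting systolic pressures were 160–200 mmHg. Percentage fall in systolic pressure was taken at 1.5 and/or 4 h after dosing. Falls under 10% were scored as ±.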

Rattus norvegicus [2] = test: The percent fall in systolic blood pressure at 1.5 / 4 hr after peroral administration of 50 mg/kg in DOCA/saline hypertensive rats at 24 hr; Non significant; format: functional, organism-based; set-up: dose 50 mg/kg; conditions: Artery, at 50 mg/kg
Rattus norvegicus [3] = test: Starting systolic blood pressure at dose of 50 mg/kg in rat; format: functional, Artery
Summary of the method: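 Mean systolic blood pressure before dosing for each group of four DOCA/saline hypertensive rats given 50 mg/kg orally. It indicates how far hypertension was established.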

Rattus norvegicus [4] = test: The percent fall in systolic blood pressure at 1.5 / 4 hr after peroral administration of 50 mg/kg in DOCA/saline hypertensive rats at 6 hr; format: functional, Artery; conditions: route oral
Rattus norvegicus [5] = test: The percent fall in systolic blood pressure at 1.5 / 4 h after peroral administration of 50 mg/kg in DOCA/saline hypertensive rats at 2 hr; format: functional, Artery; conditions: route oral
Rattus norvegicus [6] = test: The percent fall in systolic blood pressure at 1.5 / 4 hr after peroral administration of 50 mg/kg in DOCA/saline hypertensive rats at 2 hr; Non significant; format: functional, organism-based; set-up: dose 50 mg/kg; conditions: Artery, at 50 mg/kg
Rattus norvegicus [7] = test: Percent fall in systolic blood pressure at 1.5 / 4 hr after peroral administration of 50 mg/kg in DOCA/saline hypertensive rats at 6 h; Non significant; format: functional, organism-based; set-up: dose 50 mg/kg; conditions: Artery, at 50 mg/kg

SMILES | Activity (Rattus norvegicus [1]) | Fall (Rattus norvegicus [2]) | SP (Rattus norvegicus [3]) [mmHg] | Fall (Rattus norvegicus [4]) [%] | Fall (Rattus norvegicus [5]) [%] | Fall (Rattus norvegicus [6]) | Fall (Rattus norvegicus [7])
Cc1cccc(C)c1NC(=O)NC1CCN(CCCC(=O)c2ccccc2)CC1 | <10 |  |  |  |  |  | 
O=C(NC(=O)c1ccccc1)NC1CCN(CCCC(=O)c2ccc(F)cc2)CC1 |  | Not significant | 184 | 31 | 43 |  | 
NC(=O)NC1CCN(CCc2c[nH]c3ccccc23)CC1 | 28 |  |  |  |  |  | 
O=C(Nc1cccc(C(F)(F)F)c1)NC1CCN(CCCC(=O)c2ccccc2)CC1 |  | Not significant | 177 |  |  | Not significant | Not significant
O=C(Nc1ccc(Cl)cc1)NC1CCN(CCCC(=O)c2ccccc2)CC1 |  | Not significant | 200 | 25 | 30 |  | 
N=C(NC(=O)c1ccccc1)NC1CCN(CCc2c[nH]c3ccccc23)CC1 |  | Not significant | 165 |  |  | Not significant | Not significant
O=C(Nc1ccccc1C(F)(F)F)NC1CCN(CCc2c[nH]c3ccccc23)CC1 | <10 |  |  |  |  |  | 
COc1ccc(NC(=O)NC2CCN(CCCC(=O)c3ccccc3)CC2)cc1 | <10 |  |  |  |  |  | 
CN(/C(S)=N/c1ccccc1)C1CCN(CCc2c[nH]c3ccccc23)CC1 |  | Not significant | 172 |  |  | Not significant | Not significant
Cc1cccc(NC(=O)NC2CCN(CCCC(=O)c3ccccc3)CC2)c1 | 21 |  |  |  |  |  | 
O=C(Nc1ccccc1C(F)(F)F)NC1CCN(CCCC(=O)c2ccccc2)CC1 |  | Not significant | 208 | 20 | 20 |  | 
O=C(Nc1ccccc1)NC1CCN(CCc2c[nH]c3ccccc23)CC1 | 29 |  |  |  |  |  | 
CC(=O)Nc1ccc(OCC(O)CN2CCC(NC(=O)NC(=O)c3ccccc3)CC2)cc1 (stereo unspecified) |  | Not significant | 179 |  |  | Not significant | Not significant
COc1ccc(NC(=O)NC2CCN(CCc3c[nH]c4ccccc34)CC2)cc1 | 27 |  |  |  |  |  | 
O=C(NC(=S)NC1CCN(CCc2c[nH]c3ccccc23)CC1)c1ccccc1 |  | Not significant | 200 |  |  | Not significant | Not significant
COc1ccc(C(=O)NC(=O)NC2CCN(CC(O)COc3ccccc3OC)CC2)cc1 (stereo unspecified) |  | Not significant | 162 |  |  | Not significant | Not significant
O=C(NC(=O)c1ccccc1)NC1CCN(CC(O)COc2cccc3ccccc23)CC1 (stereo unspecified) |  | Not significant | 185 |  |  | Not significant | Not significant
O=C(Nc1ccc(Cl)cc1)NC1CCN(CCc2c[nH]c3ccccc23)CC1 | 21 |  |  |  |  |  | 
O=C(NC(=O)c1ccccc1)NC1CCN(CCCc2c[nH]c3ccccc23)CC1 |  | Not significant | 191 |  |  | Not significant | Not significant

SMILES | Activity (Rattus norvegicus [1]) | Fall (Rattus norvegicus [2]) | SP (Rattus norvegicus [3]) [mmHg] | Fall (Rattus norvegicus [4]) [%] | Fall (Rattus norvegicus [5]) [%] | Fall (Rattus norvegicus [6]) | Fall (Rattus norvegicus [7])
O=C(NC(=S)NC1CCN(CC(O)C2COc3ccccc3O2)CC1)c1ccc(Cl)cc1 (stereo unspecified) |  | Not significant | 175 |  |  | Not significant | Not significant
O=C(NC(=O)c1ccccc1)NC1CCN(CC(=O)C2COc3ccccc3O2)CC1 (stereo unspecified) |  | Not significant | 181 |  |  | Not significant | Not significant
COc1ccc(C(=O)NC(=O)NC2CCN(CC(O)C3COc4ccccc4O3)CC2)cc1 (stereo unspecified) |  | Not significant | 165 |  |  | Not significant | Not significant
Cn1cc(CCN2CCC(NC(=O)NC(=O)c3ccccc3)CC2)c2ccccc21 |  | Not significant | 172 | 28 | 26 |  | 
S=C(Nc1ccccc1)NC1CCN(CCc2c[nH]c3ccccc23)CC1 | 21 |  |  |  |  |  | 
O=C(CCCN1CCC(NC(=S)NC(=O)c2ccccc2)CC1)c1ccccc1 |  | Not significant | 186 | 32 | 36 |  | 
O=C(Nc1ccccc1)NC1CCN(CCCC(=O)c2ccccc2)CC1 | 39 | Not significant | 205 | 24 | 31 |  | 
CCCCNC(=O)NC1CCN(CCc2c[nH]c3ccccc23)CC1 |  | Not significant | 172 | 29 |  | Not significant | 
Cc1cccc(NC(=O)NC2CCN(CCc3c[nH]c4ccccc34)CC2)c1 | 14 |  |  |  |  |  | 
O=C(NC(=O)c1cccs1)NC1CCN(CCCC(=O)c2c[nH]c3ccccc23)CC1 |  | Not significant | 181 |  |  | Not significant | Not significant
O=C(Nc1ccc(Cl)c(Cl)c1)NC1CCN(CCc2c[nH]c3ccccc23)CC1 | 15 |  |  |  |  |  | 
O=C(Nc1ccc(Cl)cc1)NC1CCN(CC(O)C2COc3ccccc3O2)CC1 (stereo unspecified) |  | Not significant | 178 |  |  | Not significant | Not significant
N=C(NC(=O)c1ccccc1)NC1CCN(CCCC(=O)c2ccccc2)CC1 |  | Not significant | 188 |  |  | Not significant | Not significant
COc1ccccc1OCC(O)CN1CCC(NC(=O)NC(=O)c2ccc(F)cc2)CC1 (stereo unspecified) |  | Not significant | 196 |  |  | Not significant | Not significant
O=C(Nc1ccccc1)NC1CCN(CCCC(=O)c2c[nH]c3ccccc23)CC1 |  | Not significant | 187 |  |  | Not significant | Not significant
O=C(Nc1ccccc1)NC1CCN(CC(O)COc2cccc3ccccc23)CC1 (stereo unspecified) |  | Not significant | 170 |  |  | Not significant | Not significant
CCN(C(=O)Nc1ccccc1)C1CCN(CCc2c[nH]c3ccccc23)CC1 |  | Not significant | 170 |  |  | Not significant | Not significant
O=C(NC(=O)c1ccccc1)NC1CCN(CC(=O)c2c[nH]c3ccccc23)CC1 |  | Not significant | 178 |  |  | Not significant | Not significant
